In ChEMBL document CHEMBL1130289, “Polyanion inhibitors of human immunodeficiency virus and other viruses. 5. Telomerized anionic surfactants derived from amino acids” (J Med Chem, 1997):

Assays:
CEM-4 = assay: Cytotoxic concentration required to reduce the viability of uninfected cells by 50% after 5 days of incubation in the presence on CEM-4 cells.; type: functional; conditions: Homo sapiens, CEM-4, 120 h
In short: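 Uninfected CEM-4 cells were incubated with compound for 5 days. CC50 is the concentration that reduced viability by 50%. Values average at least two separate experiments.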

[1] = test system: Human immunodeficiency virus 1; assay: Inhibitory concentration required to inhibit HIV-induced cytopathicity in CEM-4 cells by 50% based in the MTT assay; type: functional, organism-based; conditions: Human immunodeficiency virus 1, CEM-4
[2] = test system: Human immunodeficiency virus 1; assay: Inhibitory concentration required to inhibit HIV-induced cytopathicity in CEM-4 cells by 50% based in the MTT assay; Not active; type: functional, organism-based
[3] = test system: Human immunodeficiency virus 2; assay: Concentration required to inhibit by 50% syncytium formation between MOLT-4 cells and HIV-2 (ROD) infected HUT-78 cells; type: functional, organism-based; conditions: Human immunodeficiency virus 2, MOLT-4
In short: (§1)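 Uninfected MOLT-4 cells were co-cultured with HUT-78 cells chronically infected with HIV-1 (IIIB) or HIV-2 (ROD), in the presence of compound. The end point was syncytium formation, and IC50 is the concentration giving 50% inhibition. Values are means of two separate experiments.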

Vero = assay: Minimum cytotoxic concentration required to cause a microscopically detectable alteration of normal cell morphology in Vero cells; type: functional, Chlorocebus sabaeus
In short: (§2)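 Uninfected E6SM, HeLa or Vero cells were exposed to compound and examined by microscopy. MCC is the lowest concentration causing a detectable alteration of normal cell morphology.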

Semliki Forest virus = assay: Concentration required to inhibit forest induced cytopathicity in Vero cells by 50%; type: functional, organism-based
In short: (§3)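 Virus was added to the cell monolayers in the presence of compound. Incubation continued until the viral cytopathic effect was scored. IC50 is the concentration that reduced virus-induced cytopathicity by 50%.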

Poliovirus 1 = assay: Concentration required to inhibit Polio-1 induced cytopathicity in HeLa cells by 50%; type: functional, organism-based; conditions: Enterovirus C
[4] = test system: Human immunodeficiency virus 2; assay: Concentration required to inhibit HIV-2 induced cytopathicity in MT-4 cells by 50%; type: functional, organism-based; conditions: Human immunodeficiency virus 2, MT4
In short: (§4)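 MT-4 cells were infected with HIV-1 (strain HTLV-IIIB/LAI) or HIV-2 (strain LAV-2 ROD) and exposed to compound. IC50 is the concentration that inhibited HIV-induced cytopathicity by 50%. Values are means of two separate experiments.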

E6SM = assay: Minimum cytotoxic concentration required to cause a microscopically detectable alteration of normal cell morphology in E6SM cells; type: functional, Homo sapiens; in short: as §2
MT4 = assay: Concentration required to reduce the viability of mock-infected MT-4 cells by 50%; type: functional; conditions: Homo sapiens
In short: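 Mock-infected MT-4 cells were exposed to compound. CC50 is the concentration that reduced cell viability by 50%. Values are means of two separate experiments.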

Human respirovirus 3 = assay: Concentration required to inhibit parainfluenza-3 induced cytopathicity in Vero cells by 50%; type: functional, organism-based; conditions: Human respirovirus 3, Vero; in short: as §3
[5] = test system: Vesicular stomatitis virus; assay: Concentration required to inhibit vesicular stomatitis induced cytopathicity in E6SM cells by 50%; type: functional, organism-based
Vaccinia virus = assay: Concentration required to inhibit Vaccinia induced cytopathicity in E6SM cells by 50%; type: functional, organism-based; conditions: Orthopoxvirus vaccinia
Human alphaherpesvirus 1 [6] = assay: Concentration required to inhibit HSV-1(KOS) induced cytopathicity in E6SM cells by 50%; conditions: Human alphaherpesvirus 1, E6SM
[7] = test system: Human immunodeficiency virus 1; assay: Concentration required to inhibit by 50% syncytium formation between MOLT-4 cells and HIV-1(IIIB); type: functional, organism-based; conditions: Human immunodeficiency virus 1, MOLT-4; in short: as §1
Human betaherpesvirus 5 [8] = assay: Concentration required to inhibit HCMV(Davis) induced cytopathicity in HEL cells by 50%; type: functional, organism-based; conditions: Human betaherpesvirus 5, HEL; in short: as §3
Human alphaherpesvirus 2 = assay: Concentration required to inhibit HSV-2(G) induced cytopathicity in E6SM cells by 50%; conditions: Human alphaherpesvirus 2, E6SM
HEL = assay: Minimum cytotoxic concentration required to cause a microscopically detectable alteration of normal cell morphology in HEL cells; type: functional, Homo sapiens
Sindbis virus = assay: Concentration required to inhibit Sindbis induced cytopathicity in Vero cells by 50%; type: functional, organism-based; in short: as §3
[9] = test system: Mammalian orthoreovirus 1; assay: Concentration required to inhibit reovirus-1 induced cytopathicity in Vero cells by 50%; type: functional, organism-based; conditions: Mammalian orthoreovirus 1, Vero; in short: as §3
HeLa = assay: Minimum cytotoxic concentration required to cause a microscopically detectable alteration of normal cell morphology in HeLa cells; type: functional, Homo sapiens; in short: as §2
Coxsackievirus = assay: Concentration required to inhibit Coxsackie induced cytopathicity in HeLa cells by 50%; type: functional, organism-based; in short: as §3
[10] = test system: Human immunodeficiency virus 1; assay: Concentration required to inhibit HIV-1 induced cytopathicity in MT-4 cells by 50%; type: functional, organism-based; conditions: Human immunodeficiency virus 1, MT4; in short: as §4
Human betaherpesvirus 5 [11] = assay: Concentration required to inhibit HCMV(AD169) induced cytopathicity in HEL cells by 50%; type: functional, organism-based; conditions: Human betaherpesvirus 5, HEL; in short: as §3
Tacaribe virus = assay: Concentration required to inhibit Tacaribe induced cytopathicity in Vero cells by 50%; type: functional, cell-based; conditions: Mammarenavirus tacaribeense
Junin virus = assay: Concentration required to inhibit Junin induced cytopathicity in Vero cells by 50%; type: functional, organism-based; conditions: Mammarenavirus juninense
Human alphaherpesvirus 1 [12] = assay: Concentration required to inhibit HSV-1 TK-(B2006) induced cytopathicity in E6SM cells by 50%; conditions: Human alphaherpesvirus 1, E6SM

CCCCCCCCCCCCSCCCCCCCCC(=O)N(CC)CCCCCCCCCCC(=O)[O-].[Na+]
CC50 (CEM-4): 100 µg/mL
IC50 [1]: 25 µg/mL

CCCCCCCCCCCCSCCCCCCCCC(=O)NCCCCCCCCCCC(=O)[O-].[Na+]
CC50 (CEM-4): 29 µg/mL
IC50 [2]: Not Active

CCCCCCCCCCCCSCCCCCCCCCCCCCCC(=O)NCCCCCCCCCCC(=O)NCC(=O)[O-].[Na+]
CC50 (CEM-4): > 300 µg/mL
IC50 [1]: 15 µg/mL

CCCCCCCCCCCCSCCCCC(=O)NCCCCCCCCCCC(=O)NCCC(=O)[O-].[Na+]
IC50 [3]: 6 µg/mL
MMC (Vero): >200 µg/mL
IC50 (Semliki Forest virus): > 200 µg/mL
IC50 (Poliovirus 1): > 200 µg/mL
CC50 (CEM-4): > 300 µg/mL
IC50 [4]: 27 µg/mL
MMC (E6SM): 400 µg/mL
CC50 (MT4): > 250 µg/mL
IC50 (Human respirovirus 3): > 200 µg/mL
IC50 [5]: > 200 µg/mL
IC50 (Vaccinia virus): > 200 µg/mL
IC50 (Human alphaherpesvirus 1 [6]): 40 µg/mL
IC50 [7]: 30 µg/mL
IC50 [2]: Not Active
IC50 (Human betaherpesvirus 5 [8]): 23 µg/mL
IC50 (Human alphaherpesvirus 2): 20 µg/mL
MMC (HEL): >50 µg/mL
IC50 (Sindbis virus): > 200 µg/mL
IC50 [9]: > 200 µg/mL
MMC (HeLa): >200 µg/mL
IC50 (Coxsackievirus): > 200 µg/mL
IC50 [10]: 6 µg/mL
IC50 (Human betaherpesvirus 5 [11]): 30 µg/mL
IC50 (Tacaribe virus): 43 µg/mL
IC50 (Junin virus): 50 µg/mL
IC50 (Human alphaherpesvirus 1 [12]): 70 µg/mL

CCCCCCCCCCCCSCCCCCCC(=O)NCCCCCCCCCCC(=O)NCC(=O)[O-].[Na+]
CC50 (CEM-4): 118 µg/mL
IC50 [2]: Not Active

CCCCCCCCCCCCSCCCCCCCCCCC(=O)N(CC)CCCCCCCCCCC(=O)NCCC(=O)[O-].[Na+]
IC50 [3]: 30 µg/mL
MMC (Vero): >200 µg/mL
IC50 (Semliki Forest virus): > 200 µg/mL
IC50 (Poliovirus 1): > 200 µg/mL
CC50 (CEM-4): 50 µg/mL
IC50 [4]: 30 µg/mL
CC50 (MT4): > 250 µg/mL
IC50 (Human respirovirus 3): > 200 µg/mL
IC50 [5]: > 200 µg/mL
IC50 (Vaccinia virus): > 200 µg/mL
IC50 (Human alphaherpesvirus 1 [6]): 70 µg/mL
IC50 [7]: 30 µg/mL
IC50 [2]: Not Active
IC50 (Human betaherpesvirus 5 [8]): 20 µg/mL
IC50 (Human alphaherpesvirus 2): 20 µg/mL
MMC (HEL): >50 µg/mL
IC50 (Sindbis virus): > 200 µg/mL
IC50 [9]: > 200 µg/mL
MMC (HeLa): >200 µg/mL
IC50 (Coxsackievirus): > 200 µg/mL
IC50 [10]: 13 µg/mL
IC50 (Human betaherpesvirus 5 [11]): 50 µg/mL
IC50 (Tacaribe virus): > 50 µg/mL
IC50 (Junin virus): > 50 µg/mL
IC50 (Human alphaherpesvirus 1 [12]): 150 µg/mL

CCCCCCCCCCCCSCCCCCCC(=O)N(CC)CCCCCCCCCCC(=O)NCC(=O)[O-].[Na+]
CC50 (CEM-4): 50 µg/mL
IC50 [2]: Not Active

CCCCCCCCCCCCSCCCCCCCCCCCCCCCCCCCCCCCCCCCCCCC(=O)N(CC)CCCCCCCCCCC(=O)NCC(=O)[O-].[Na+]
CC50 (CEM-4): 80 µg/mL
IC50 [1]: 4 µg/mL

CCCCCCCCCCCCSCCCCCCCCCCCCCCCCCCC(=O)N(C)CCCCCCCCCCC(=O)[O-].[Na+]
CC50 (CEM-4): > 200 µg/mL
IC50 [2]: Not Active

CCCCCCCCCCCCSCCCCCCC(=O)NCCCCCCCCCCC(=O)NCCC(=O)[O-].[Na+]
CC50 (CEM-4): > 300 µg/mL
IC50 [2]: Not Active

CCCCCCCCCCCCSCCCCCCCCCCCCCCCCCCCCCCC(=O)NCCCCCCCCCCC(=O)[O-].[Na+]
IC50 [3]: 150 µg/mL
IC50 (Semliki Forest virus): > 100 µg/mL
IC50 (Poliovirus 1): > 200 µg/mL
CC50 (CEM-4): 99 µg/mL
IC50 [4]: 69 µg/mL
MMC (E6SM): >200 µg/mL
CC50 (MT4): > 250 µg/mL
IC50 (Human respirovirus 3): > 100 µg/mL
IC50 [5]: > 100 µg/mL
IC50 (Vaccinia virus): > 100 µg/mL
IC50 (Human alphaherpesvirus 1 [6]): > 100 µg/mL
IC50 [7]: 150 µg/mL
IC50 [2]: Not Active
IC50 (Human betaherpesvirus 5 [8]): > 50 µg/mL
IC50 (Human alphaherpesvirus 2): > 100 µg/mL
MMC (HEL): >50 µg/mL
IC50 (Sindbis virus): > 100 µg/mL
IC50 [9]: > 100 µg/mL
MMC (HeLa): >200 µg/mL
IC50 (Coxsackievirus): > 200 µg/mL
IC50 [10]: 55 µg/mL
IC50 (Human betaherpesvirus 5 [11]): > 50 µg/mL
IC50 (Tacaribe virus): > 50 µg/mL
IC50 (Junin virus): > 50 µg/mL
IC50 (Human alphaherpesvirus 1 [12]): > 100 µg/mL

CCCCCCCCCCCCSCCCCCCCCCCCCCCCCCCCCCCCCCCCCCCCCCCC(=O)N(CC)CCCCCCCCCCC(=O)NC(CCC(=O)[O-])C(=O)O.[Na+] (stereo not drawn)
CC50 (CEM-4): > 300 µg/mL
IC50 [1]: 25 µg/mL

CCCCCCCCCCCCSCCCCCCCCCCCCCCCCCCCCC(=O)N(CC)CCCCCCCCCCC(=O)NC(CCC(=O)[O-])C(=O)O.[Na+] (stereo not drawn)
CC50 (CEM-4): > 300 µg/mL
IC50 [1]: 46 µg/mL

CCCCCCCCCCCCSCCCCCCCCCCC(=O)NCCCCCCCCCCC(=O)NC(CCC(=O)[O-])C(=O)O.[Na+] (stereo not drawn)
CC50 (CEM-4): > 100 µg/mL
IC50 [1]: 11 µg/mL
